Here are results for one compound from ChEMBL document CHEMBL1157936, “Synthesis of 7-benzyl-5-(piperidin-1-yl)-6,7,8,9-tetrahydro-3H-pyrazolo[3,4-c][2,7]naphthyridin-1-ylamine and its analogs as bombesin receptor subtype-3 agonists” (Bioorg Med Chem Lett, 2010).

Data set [1] addresses T1, Bombesin receptor subtype-3 (Rattus norvegicus) (UniProt Q8K418).
T1 sequence (whole entry): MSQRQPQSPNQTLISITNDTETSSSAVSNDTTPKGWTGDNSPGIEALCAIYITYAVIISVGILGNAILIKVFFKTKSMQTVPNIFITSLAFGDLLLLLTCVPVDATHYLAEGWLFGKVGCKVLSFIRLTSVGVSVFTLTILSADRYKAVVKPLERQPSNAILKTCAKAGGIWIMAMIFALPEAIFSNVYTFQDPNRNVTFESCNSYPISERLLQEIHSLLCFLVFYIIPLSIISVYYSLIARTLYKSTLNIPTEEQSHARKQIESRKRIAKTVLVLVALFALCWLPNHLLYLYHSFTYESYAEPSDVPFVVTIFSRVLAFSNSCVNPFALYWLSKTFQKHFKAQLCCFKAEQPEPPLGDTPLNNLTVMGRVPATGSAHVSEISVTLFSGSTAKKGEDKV
Briefly: Agonist activity at rat BRS3 expressed in HEK293AEQ cells after 10 mins by aequorin bioluminescence assay relative to dY-peptide. Format: functional, cell-based. Further details: concentration or dose not given beside the values.

A short description of data set [2]: Half life in rat. Format: ADME, organism-based. The note with it: in vivo.
Data set [3] deals with Rattus norvegicus. Briefly: Antiobesity activity in deit-induced obese rat model assessed as suppression of acute food intake at 0.3 mg/kg, iv relative to control. The class given is functional. A digest of the protocol:
(§1)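 Acute food intake was measured and expressed as percent suppression versus vehicle-treated rats. Melanotan-II served as the positive control.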

The target of data set [4] is T2, Bombesin receptor subtype-3 (Homo sapiens) (UniProt P32247).
T2 sequence (whole entry): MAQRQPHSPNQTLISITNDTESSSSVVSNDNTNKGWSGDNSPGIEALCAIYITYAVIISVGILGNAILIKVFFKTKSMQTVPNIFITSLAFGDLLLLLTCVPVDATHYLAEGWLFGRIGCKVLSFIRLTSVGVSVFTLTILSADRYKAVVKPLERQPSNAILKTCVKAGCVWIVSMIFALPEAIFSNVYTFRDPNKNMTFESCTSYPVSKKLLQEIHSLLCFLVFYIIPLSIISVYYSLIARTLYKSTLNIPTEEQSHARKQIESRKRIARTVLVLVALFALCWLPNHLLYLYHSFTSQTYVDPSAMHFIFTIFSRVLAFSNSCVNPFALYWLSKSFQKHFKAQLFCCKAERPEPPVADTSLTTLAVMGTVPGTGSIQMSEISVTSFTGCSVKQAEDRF
Briefly: Agonist activity at human BRS3 expressed in HEK293AEQ cells after 10 mins by aequorin bioluminescence assay relative to dY-peptide. The class given is functional, cell-based.

The nature of data set [5]: Drug level in rat brain at 1 mg/kg, iv after 2 hrs. Format: ADME, organism-based. Further details: dose 1 mg/kg, route intravenous. The note with it: read-out: Drug uptake. The method, boiled down: (§2)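 Rats received a single 1 mg/kg IV dose. Total drug concentration in brain and the brain/plasma ratio were measured at 0.25, 1 and 2 h post-dose.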
Data set [6] has as its system Rattus norvegicus. Briefly: Antiobesity activity in deit-induced obese rat model assessed as suppression of acute food intake at 10 mg/kg, iv relative to control. Format: functional. A digest of the protocol:
as §1

The nature of data set [7]: Ratio of drug level in brain to plasma in rat at 1 mg/kg, iv after 1 hr. On the set-up: dose 1 mg/kg, route intravenous. The class given is ADME, organism-based. The note with it: brain and plasma, read-out: BPR. The method, boiled down:
as §2

Data set [8] can be described thus: Drug level in rat brain at 1 mg/kg, iv after 1 hr. The class given is ADME, organism-based. On the set-up: dose 1 mg/kg, route intravenous. The note with it: read-out: Drug uptake. The method, boiled down:
as §2

Data set [9] is described as follows: Ratio of drug level in brain to plasma in rat at 1 mg/kg, iv after 2 hrs. Format: ADME, organism-based. Further details: dose 1 mg/kg, route intravenous. The note with it: brain and plasma, read-out: BPR. The method, boiled down: as §2
A short description of data set [10]: Ratio of drug level in brain to plasma in rat at 1 mg/kg, iv after 0.25 hr. The note with it: brain and plasma, read-out: BPR. Format: ADME, organism-based. On the set-up: dose 1 mg/kg, route intravenous. A digest of the protocol:
as §2

Data set [11] addresses T3, Bombesin receptor subtype-3 (Homo sapiens, UniProt P32247).
T3 sequence (P32247 whole entry): T2 sequence (whole entry)
In words: Agonist activity at human BRS3 expressed in HEK293AEQ cells after 10 mins by aequorin bioluminescence assay. Format: functional, cell-based.

Data set [12] can be described thus: Clearance in rat. Particulars: in vivo. Format: ADME, organism-based.
Data set [13] in a line: Drug level in rat brain at 1 mg/kg, iv after 0.25 hrs. Format: ADME, organism-based. Particulars: read-out: Drug uptake. Further details: dose 1 mg/kg, route intravenous. A digest of the protocol: as §2
A short description of data set [14]: Bioavailability in rat. Format: ADME, organism-based. The note with it: in vivo.
In data set [15] the target is T4, Bombesin receptor subtype-3 (Rattus norvegicus, UniProt Q8K418).
T4 sequence (Q8K418 whole entry): T1 sequence (whole entry)
Briefly: Agonist activity at rat BRS3 expressed in HEK293AEQ cells after 10 mins by aequorin bioluminescence assay. Format: functional, cell-based.

Consider `Nc1n[nH]c2nc(N3CCCCC3)c3c(c12)CCN(Cc1ccccc1)C3`, for which the Activity was 105% in data set [1], 43.6% in the data set with Rattus norvegicus [3], 60% in data set [4] and 31.6% with Rattus norvegicus [6]. Moreover, the half-life in [2] is 43.8 min. In addition, the concentration at 2 h in data set [5] turned out to be 140 nM. Also, in [7], the Kp at 1 h was 3.2. For the same compound, the concentration at 1 h in [8] stood at 390 nM. Moreover, in [9], the Kp at 2 h is 3.4. Besides, the Kp at 0.25 h in data set [10] is 4.4. Moreover, the EC50 worked out at 4.52 µM in [11] and 380 nM in data set [15]. Also, the clearance in data set [12] was 45 mL/min/kg. Moreover, the concentration at 0.25 h in data set [13] came out at 1210 nM. Moreover, the bioavailability in data set [14] was 5.7%.
